The values below come from ChEMBL document CHEMBL1138232, “Optimization of naphthalimide-imidazoacridone with potent antitumor activity leading to clinical candidate (HKH40A, RTA 502)” (J Med Chem, 2007).

The term GI50 denotes the concentration at which growth is held to half of that of the control. Read a low GI50 as greater sensitivity of the cells. By LC50 is commonly meant the concentration lethal to half of the exposed cells or organisms. As usually defined, the IC50 is the concentration that gives 50% inhibition. A low value points to greater potency.

Assay [1] concerns HCT-116. In words: Growth inhibition of human HCT116 cells after 5 days by MTT assay. Conditions: HCT-116, 120 h. The format is functional. Put shortly:
(§1)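 MTT assay after 5 day continuous exposure. GI50, TGI and LC50 calculated from the MTT data. Means ± SD of at least three independent experiments; coefficients of variation 10-20%. Compounds used as tri(methanesulfonate) salts.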

A short description of assay [2]: Growth inhibition of human Hep3B cells after 5 days by MTT assay. The class given is functional, Hep 3B2. Conditions: 120 h; for CC50: read-out: LC50 (the source's name). A digest of the protocol: as §1
In assay [3] the test system is HT-29. Nature of the assay: Growth inhibition of human HT29 cells after 5 days by MTT assay. The class given is functional. As to conditions: HT-29, 120 h; for CC50: read-out: LC50 (the source's name). Put shortly:
as §1

Assay [4] deals with HCT-116. Nature of the assay: Cell cycle arrest in HCT116 cells assessed as accumulation at G2/M phase at 50 nM after 72 hrs. The class given is functional, Homo sapiens. Put shortly:
(§2)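 HCT116 cells exposed to 50 nM drug for 72 h, then cell-cycle distribution analysed. Sub-G1, G1, S and G2/M fractions reported as percent of cells, with untreated control cells for comparison.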

Assay [5] is described as follows: Antitumor activity against human 10.05 cells expressing mutated p53. The class given is functional, cell-based. Put shortly:
(§3)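 Compounds tested as tri(methanesulfonate) salts, soluble in water and dilute buffers. Human tumour cells carrying wild-type or mutated p53 were exposed for 5 days, and viability was read by MTT assay. GI50, TGI and LC50 were calculated from the MTT data. Values are means ± SD of at least three independent experiments, with coefficients of variation of 10–20%.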

The test system of assay [6] is HCT-116. In words: Antitumor activity against human HCT116 cells expressing wild type p53. The class given is functional. As to conditions: read-out: LC50 (the source's name). A digest of the protocol:
as §3

In assay [7] the test system is HT-29. In words: Antitumor activity against HT29 cells expressing mutated p53. As to conditions: Homo sapiens. The format is functional, cell-based. A digest of the protocol:
as §3

The subject of assay [8] is HCT-116. Nature of the assay: Cell cycle arrest in HCT116 cells assessed as accumulation at G1 phase at 50 nM after 72 hrs. The format is functional, Homo sapiens. A digest of the protocol: as §2
The subject of assay [9] is RKO. In words: Antitumor activity against human RKO cells expressing wild type p53. The format is functional. As to conditions: read-out: LC50 (the source's name). A digest of the protocol: as §3
Assay [10] deals with PC-3. Nature of the assay: Antitumor activity against PC3 cells expressing mutated p53. Conditions: Homo sapiens. The format is functional, cell-based. Put shortly: as §3
Assay [11] concerns HCT-116. In words: Cell cycle arrest in HCT116 cells assessed as accumulation at Sub G1 phase at 50 nM after 72 hrs. The class given is functional, Homo sapiens. A digest of the protocol:
as §2

In assay [12] the test system is ASPC1. In words: Antitumor activity against p53 null human ASPC1 cells. The class given is functional, cell-based.
Assay [13] has as its system HCT-116. In words: Cell cycle arrest in HCT116 cells assessed as accumulation at S phase at 50 nM after 72 hrs. The class given is functional, Homo sapiens. A digest of the protocol: as §2
The subject of assay [14] is COLO 205. Nature of the assay: Antitumor activity against human Colo205 cells expressing mutated p53. The class given is functional, cell-based. Put shortly: as §3
For assay [15], the system named is MIA PaCa-2. In words: Inhibition of tumor growth in PaCa2 cells xenografted nu/nu mouse at 80 mg/kg. The class given is functional, Homo sapiens. As to conditions: read-out: TGI. Put shortly: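 PaCa-2 tumour fragments implanted on the flank of nu/nu mice, 10 per group. Intraperitoneal treatment, Q3Dx4, started 12 days post-inoculation at 80 mm3 tumour volume. Tumour growth inhibition measured.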

As to `O=C1c2cccc3cc([N+](=O)[O-])cc(c23)C(=O)N1CCCN1CCN(CCCNc2ccc3ncn4c5ccc(F)cc5c(=O)c2c34)CC1`, in assay [1], the GI50 is 1 nM and the LC50 came to 40 nM. Moreover, in assay [2], growth was halved (GI50) at 4 nM and the CC50 was 400 nM. In addition, in assay [3], the GI50 was determined as 2 nM and the CC50 amounted to 600 nM.

`O=C1c2cccc3cc([N+](=O)[O-])cc(c23)C(=O)N1CCCN1CCN(CCCNc2ccc3ncn4c5ccccc5c(=O)c2c34)CC1`: the Activity in assay [4] worked out at 45%; in assay [8] it was 37.9%; in assay [11] it was 15.5%; in assay [13], 1.3%. Besides, the IC50 is 300 nM in assay [5]; 550 nM in assay [7]; > 1000 nM in assay [10]; 350 nM in assay [12]; 500 nM in [14]. The CC50 in assay [6] amounted to 40 nM; in assay [2], 380 nM; in assay [3] it was 550 nM; in assay [9], 40 nM. For the same molecule, the GI50 was 1 nM in assay [1], 4 nM in assay [2] and 2 nM in [3]. This molecule displayed an LC50 in assay [1] of 40 nM.

Take `O=C1c2cccc3cccc(c23)C(=O)N1CCCN1CCN(CCCNc2ccc3ncn4c5ccccc5c(=O)c2c34)CC1`: in assay [1], the GI50 stood at 15 nM and the LC50 turned out to be 1000 nM. Also, in assay [2], it took 22 nM to inhibit growth by half (GI50) and the CC50 is 1000 nM. In [3], the GI50 is 11 nM and the CC50 was 1000 nM.

For the molecule `Cc1cccc2c1c(=O)c1c(NCCCN3CCN(CCCN4C(=O)c5cccc6cc([N+](=O)[O-])cc(c56)C4=O)CC3)ccc3ncn2c31`, in [1], the GI50 worked out at 3 nM and the LC50 stood at 30 nM.

Turning to `Cc1ccc2c(c1)c(=O)c1c(NCCCN3CCN(CCCN4C(=O)c5cccc6cc([N+](=O)[O-])cc(c56)C4=O)CC3)ccc3ncn2c31`, in [1], halving of growth (GI50) required 3.5 nM and the LC50 was 30 nM.

For the molecule `COc1ccc2c(c1)c(=O)c1c(NCCCN3CCN(CCCN4C(=O)c5cccc6c([N+](=O)[O-])ccc(c56)C4=O)CC3)ccc3ncn2c31`, the GI50 in assay [1] turned out to be 3 nM; in [2], 5 nM; in [3] it was 4 nM. Also, the LC50 in assay [1] is 350 nM. Further, the CC50 was found to be 800 nM in [2] and 1000 nM in assay [3].

In assay [1], `COc1ccc2c(c1)c(=O)c1c(NCCCN3CCN(CCCN4C(=O)c5cccc6cccc(c56)C4=O)CC3)ccc3ncn2c31` came in with a GI50 of 3.5 nM and an LC50 of 70 nM. In addition, in assay [2], the GI50 worked out at 3.5 nM and the CC50 is 330 nM. In assay [3], halving of growth (GI50) required 3 nM and the CC50 was 1000 nM.

In assay [1], `Nc1cc2c3c(cccc3c1)C(=O)N(CCCN1CCN(CCCNc3ccc4ncn5c6ccc(F)cc6c(=O)c3c45)CC1)C2=O` yielded a 50% growth inhibitory concentration (GI50) of 2.2 nM and an LC50 of 80 nM. In addition, in assay [3], it took 8 nM to inhibit growth by half (GI50) and the CC50 came to 750 nM.

Take `Nc1ccn([C@@H]2O[C@H](CO)[C@@H](O)C2(F)F)c(=O)n1` [GEMCITABINE]: the inhibition in vivo at 80 mg/kg in assay [15] came out at 85.3%.

On to `O=C1c2cccc3c([N+](=O)[O-])ccc(c23)C(=O)N1CCCN1CCN(CCCNc2ccc3ncn4c5ccccc5c(=O)c2c34)CC1`, for which, in [1], it took 5.5 nM to inhibit growth by half (GI50) and the median lethal concentration (LC50) is > 1000 nM. Besides, in [2], the GI50 amounted to 18 nM and the CC50 turned out to be 1000 nM. Also, in [3], the 50% growth inhibitory concentration (GI50) is 15 nM and the CC50 stood at 1000 nM.
